The text below walks through data of ChEMBL document CHEMBL5055637, “Novel C-3-(N-alkyl-aryl)-aminomethyl rifamycin SV derivatives exhibit activity against rifampicin-resistant Mycobacterium tuberculosis RpoBS522L strain and display a different binding mode at the RNAP β-subunit site compared to rifampicin” (2021).

Holding throughout (assay type): functional
Holding throughout (details): time 5 day

For test [1], the system named is Mycobacterium tuberculosis. Kind of test: Antitubercular activity against rifampicin resistant Mycobacterium tuberculosis HN878 harboring RpoBH455D mutant assessed as bacterial growth inhibition measured after 5 days by serial dilution method. The method in brief:
(§1)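 Strains grown in Middlebrook 7H9 with OADC supplement and 0.05% w/v Tween 80. Compounds tested as 10-point 2-fold serial dilutions. Growth read as OD590 after 5 days in 7H9-OADC-Tw. Levenberg-Marquardt curve fitting gave MIC90, the concentration inhibiting growth by 90% relative to controls. Run in triplicate.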

Test [2] concerns Mycobacterium tuberculosis. Kind of test: Antitubercular activity against rifampicin resistant Mycobacterium tuberculosis ATCC 35838 harboring RpoBS531L mutant assessed as bacterial growth inhibition measured after 5 days by serial dilution method. An outline of the steps: as §1
Test [3] has as its system Mycobacterium tuberculosis H37Rv. As to the kind of experiment: Antitubercular activity against rifampicin resistant Mycobacterium tuberculosis H37Rv harboring RpoBS522L mutant assessed as bacterial growth inhibition measured after 5 days by serial dilution method. An outline of the steps:
as §1

In brackets after ≈: the same amount, converted by molar mass.

`CO[C@H]1/C=C/O[C@@]2(C)Oc3c(C)c(O)c4c(O)c(c(CN5CCN(CCO)CC5)c(O)c4c3C2=O)NC(=O)/C(C)=C\C=C\[C@H](C)[C@H](O)[C@@H](C)[C@@H](O)[C@@H](C)[C@H](OC(C)=O)[C@@H]1C`: the MIC90 was over 20 µM in test [1], over 20 µM in test [2] and 4.7 µM (≈ 3.95 µg/mL) in test [3].

Turning to `CO[C@H]1/C=C/O[C@@]2(C)Oc3c(C)c(O)c4c(O)c(c(CNCc5ccc(S(C)(=O)=O)cc5)c(O)c4c3C2=O)NC(=O)/C(C)=C\C=C\[C@H](C)[C@H](O)[C@@H](C)[C@@H](O)[C@@H](C)[C@H](OC(C)=O)[C@@H]1C`, the MIC90 in test [1] was over 20 µM; in test [2], over 20 µM; in test [3], 3.2 µM (≈ 2.86 µg/mL).

Consider `CO[C@H]1/C=C/O[C@@]2(C)Oc3c(C)c(O)c4c(O)c(c(CNCc5ccncc5)c(O)c4c3C2=O)NC(=O)/C(C)=C\C=C\[C@H](C)[C@H](O)[C@@H](C)[C@@H](O)[C@@H](C)[C@H](OC(C)=O)[C@@H]1C`, for which the figures for the MIC90 in test [1], in test [2] and in test [3] were over 20 µM, over 20 µM and 6.7 µM (≈ 5.48 µg/mL), respectively.

In the case of `CO[C@H]1/C=C/O[C@@]2(C)Oc3c(C)c(O)c4c(O)c(c(CNCc5ccccc5)c(O)c4c3C2=O)NC(=O)/C(C)=C\C=C\[C@H](C)[C@H](O)[C@@H](C)[C@@H](O)[C@@H](C)[C@H](OC(C)=O)[C@@H]1C`, the MIC90 in test [1] was 9.9 µM (≈ 8.09 µg/mL); in test [2], over 20 µM; in test [3] it was 12 µM (≈ 9.8 µg/mL).

In the case of `CO[C@H]1/C=C/O[C@@]2(C)Oc3c(C)c(O)c4c(O)c(c(CNCc5cccs5)c(O)c4c3C2=O)NC(=O)/C(C)=C\C=C\[C@H](C)[C@H](O)[C@@H](C)[C@@H](O)[C@@H](C)[C@H](OC(C)=O)[C@@H]1C`, the values for the MIC90 in test [1], in test [2] and in test [3] were 14 µM (≈ 11.5 µg/mL), over 20 µM and 8 µM (≈ 6.58 µg/mL), respectively.

With `CO[C@H]1/C=C/O[C@@]2(C)Oc3c(C)c(O)c4c(O)c(c(CNCc5ccco5)c(O)c4c3C2=O)NC(=O)/C(C)=C\C=C\[C@H](C)[C@H](O)[C@@H](C)[C@@H](O)[C@@H](C)[C@H](OC(C)=O)[C@@H]1C`, the MIC90 was 16 µM (≈ 12.9 µg/mL) in test [1], over 20 µM in test [2] and over 20 µM in test [3].

Regarding `COC(=O)c1ccc(CNCc2c3c(O)c4c(O)c(C)c5c(c4c2O)C(=O)[C@@](C)(O/C=C/[C@H](OC)[C@@H](C)[C@@H](OC(C)=O)[C@H](C)[C@H](O)[C@H](C)[C@@H](O)[C@@H](C)/C=C/C=C(/C)C(=O)N3)O5)cc1`, the MIC90 in test [1] was over 20 µM; in test [2] it was over 20 µM; in test [3], 7.7 µM (≈ 6.74 µg/mL).

With `CO[C@H]1/C=C/O[C@@]2(C)Oc3c(C)c(O)c4c(O)c(c(CNCCc5c[nH]c6ccccc56)c(O)c4c3C2=O)NC(=O)/C(C)=C\C=C\[C@H](C)[C@H](O)[C@@H](C)[C@@H](O)[C@@H](C)[C@H](OC(C)=O)[C@@H]1C`, the MIC90 in test [1] was over 20 µM; in test [2], over 20 µM; in test [3], 3.1 µM (≈ 2.7 µg/mL).

As for `CO[C@H]1/C=C/O[C@@]2(C)Oc3c(C)c(O)c4c(O)c(c(CNCCc5ccc(O)cc5)c(O)c4c3C2=O)NC(=O)/C(C)=C\C=C\[C@H](C)[C@H](O)[C@@H](C)[C@@H](O)[C@@H](C)[C@H](OC(C)=O)[C@@H]1C`, the MIC90 in test [1] is over 20 µM; in test [2], over 20 µM; in test [3], 5.8 µM (≈ 4.91 µg/mL).

As to `NNC(=O)c1ccncc1` [ISONIAZID], the MIC90 was 0.62 µM (≈ 0.085 µg/mL) in test [1], 0.55 µM (≈ 0.0754 µg/mL) in test [2] and 0.29 µM (≈ 0.0398 µg/mL) in test [3].

`CO[C@H]1/C=C/O[C@@]2(C)Oc3c(C)c(O)c4c(O)c(c(/C=N/N5CCN(C)CC5)c(O)c4c3C2=O)NC(=O)/C(C)=C\C=C\[C@H](C)[C@H](O)[C@@H](C)[C@@H](O)[C@@H](C)[C@H](OC(C)=O)[C@@H]1C` [RIFAMPIN]: the MIC90 in test [1], in test [2] and in test [3] was over 8 µM throughout.
